OXTR potentiate – human OXTR potentiation | hit rate 0.061% among 320,000 | activation, % at 3 µM | CHO-OTR cells, Fluo-8 calcium fluorescence, potentiator mode; 0% = oxytocin EC15, 100% = EC100;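 active means activation above that plate's cutoff, the mean activation of tested compounds plus 3 SD, cut at about 6.6% in these data, passing the limit was not always enough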
Target sequence (P30559 whole entry, looked up): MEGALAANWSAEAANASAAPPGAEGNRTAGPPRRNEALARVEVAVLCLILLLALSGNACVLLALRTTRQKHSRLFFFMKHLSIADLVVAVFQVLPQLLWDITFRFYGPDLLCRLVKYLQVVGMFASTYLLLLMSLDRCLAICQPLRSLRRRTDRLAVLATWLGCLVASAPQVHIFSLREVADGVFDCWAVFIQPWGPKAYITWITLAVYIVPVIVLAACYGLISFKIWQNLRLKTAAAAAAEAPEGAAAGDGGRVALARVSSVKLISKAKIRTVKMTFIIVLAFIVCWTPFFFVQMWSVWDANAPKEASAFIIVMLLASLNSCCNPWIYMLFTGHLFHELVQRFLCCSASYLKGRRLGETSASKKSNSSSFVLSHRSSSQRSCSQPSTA
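assay system = CHO-OTR cells, human receptor | schedule = compound 6 min at room temperature before oxytocin, 100 s read | detection = Fluo-8 intracellular calcium fluorescence, ex 470-495, em 515-575 nm | evaluation = normalized max/min fluorescence ratio, % activation | control set = EC15 oxytocin alone as 0%, 75 nM oxytocin (EC100) as 100%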
OXTR agonist – agonists of human oxytocin receptor; AID 2435; CHO-OTR cells, Fluo-8 calcium fluorescence; normalized: DMSO 0%, oxytocin 100%; hit rate 0.32% among 320,000; activation, % at 3 µM;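 active means activation above the mean of all tested compounds plus 3 SD, cutoff set per screening run, cut at about 20% in these data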;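 further: peak over basal fluorescence ratio from a 100 s FLIPR kinetic read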
V1R ag counter – activates human V1a receptor in oxytocin agonist counter-screen; CHO-V1R cells, Fluo-8 calcium fluorescence, agonist mode; 0% DMSO, 100% 3 nM vasopressin; activation, % at 3 µM; P37288; AID 2797; hit rate 0.25% among 320,000;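 active means activation above the mean activation of all tested compounds plus 3 SD, per screening run, cut at about 20% in these data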;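 further: signal is peak over basal fluorescence ratio across a 100 second FLIPR read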
TRPN1 ag – zebrafish TRPN1 (NompC) channel agonism. HEK293 zebrafish TRPN1-YFP, Fluo-8 calcium fluorescence; 100% = response to 87 µM carbachol. activation, % at 3 µM. hit rate 0.18% among 220,000. AID 1424;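 active means activation above its plate's cutoff, the mean activation of test wells on that plate plus 3 SD, cut at about 19% in these data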
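Material – zebrafish TRPN1-YFP in HEK293 cells · Doses – 3 µM single point · Schedule – dye 1 h 37 °C plus 30 min RT · Signal – Fluo-8 calcium fluorescence, excitation 470-495 nm, emission 515-575 nm · Read-out – % activation versus carbachol response · Control set – carbachol high, DMSO low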
TRPML3 ag – human mucolipin-3 channel agonism. Q8TDD5. HEK293 TRPML3-YFP, Fluo-8 calcium fluorescence; 100% = the carbachol control signal. activation, % at 3 µM. hit rate 0.29% among 220,000. AID 1448;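 active means activation above its plate's cutoff, the mean activation of the plate's test wells plus 3 SD, cut at about 12% in these data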
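Test system: HEK293 cells stably carrying human TRPML3-YFP; Doses: single dose, 3 µM final nominal compound, 0.3% DMSO final; Schedule: dye loading 1 h 37 °C then 30 min ambient, 125 s read; Technique: Fluo-8 calcium fluorescence; Benchmarks: high control carbachol 87 µM, low control DMSO.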
Large screens that a line does not name were inactive; ! = not confirmed by another sample. Rows were chosen to be rich in hits. Some 0.58% of all compounds tested hit in one or more screens of this group.

CCOC(=O)C1=NN(C(=O)c2ccc(C)cc2)C(O)(c2ccc(Cl)cc2)C1 (stereo not drawn)	OXTR agonist 37, V1R ag counter 32, TRPN1 ag 25, TRPML3 ag 18
CCOC(=O)N1CCC(N2C(=O)c3ccc(C(=O)Nc4cccc(OC)c4)cc3C2=O)CC1	none (no result: TRPN1 ag, TRPML3 ag)
CC(=O)Nc1ccc(/C=N/N2C(=O)NC(C)(c3ccc(OC(F)F)cc3)C2=O)cc1 (stereo not drawn)	OXTR agonist 55, V1R ag counter 39
COc1cc(/C=C2\CC/C(=C\c3ccc(OCCO)c(OC)c3)C2=O)ccc1OCCO	OXTR agonist 30.5, V1R ag counter 42.9, TRPN1 ag 49.8, TRPML3 ag 26.6
O=C1c2ccccc2S(=O)(=O)c2cc(C(=O)N(c3ccccn3)c3ccccn3)ccc21	OXTR agonist 87.7, V1R ag counter 89.3, TRPN1 ag 35.1, TRPML3 ag 75.5
COc1cc(C(=O)O)ccc1OCc1ccncc1	none (no result: TRPN1 ag, TRPML3 ag)
N#C/C(=C/c1ccc(N2CCOCC2)o1)C(=O)Nc1ccccc1	TRPN1 ag 71.6, TRPML3 ag 36.2 (no result: OXTR potentiate, OXTR agonist, V1R ag counter)
O=C(N/N=C/c1ccc(O)cc1)c1ccc(COc2cc(Cl)ccc2Cl)o1	OXTR agonist 32.7, V1R ag counter 33.2, TRPN1 ag 23.6
O=C(COc1ccc(/C=N/NC(=O)c2ccccc2)cc1)Nc1ccc([N+](=O)[O-])cc1	none
COc1ccc(OCCCC(=O)Nc2cc(S(=O)(=O)N3CCCCC3)ccc2C)cc1	none (no result: TRPN1 ag, TRPML3 ag)
Cc1cc(C)cc(NC(=O)c2nnn(Cc3cc(C)ccc3C)c2N)c1	OXTR agonist 35.4, V1R ag counter 41.7
CC(CCC(C)C(C)(C)C)[C@@H]1CC[C@H]2C3C[C@H](OS(O)(=S)=S)[C@H]4C[C@H](OS(O)(=S)=S)[C@@H](OS(O)(=S)=S)C[C@]4(C)[C@H]3CC[C@]12C (stereo partly drawn) (tested in a mixture with another compound)	OXTR agonist 58.5, V1R ag counter 71.0! (no result: TRPN1 ag, TRPML3 ag)
OCCCc1nc2n(n1)C(c1cccs1)C=C(c1ccccc1)N2 (stereo not drawn)	OXTR agonist 82, V1R ag counter 50
O=C(c1ccc(NC(=S)NCc2ccc(Cl)cc2)cc1)N1CCCCC1	OXTR agonist 21, V1R ag counter 21
COc1cccc2c1C(=O)c1c(O)c3c(c(O)c1C2=O)C[C@@](O)(C(C)=O)C[C@@H]3O[C@H]1C[C@H](N)[C@H](O)[C@H](C)O1	none (no result: OXTR potentiate, OXTR agonist, V1R ag counter)
CCc1ccc(Cn2nnc(C(=O)Nc3ccc(OC)cc3OC)c2N)cc1	OXTR agonist 29.4, V1R ag counter 24.3
Cn1c(N)c(C(=O)Nc2ccc(-c3ccccc3)cc2)sc1=S	none
N#Cc1ccc(NC(=O)Nc2ccc(Cl)cc2)cc1	TRPN1 ag 22.0, TRPML3 ag 15.2
CC(C)=CCC[C@](C)(O)C1CC[C@]2(C)C1[C@H](O)CC1[C@@]3(C)CC[C@H](O[C@@H]4O[C@H](CO)[C@@H](O)[C@H](O)[C@H]4O[C@@H]4O[C@H](CO)[C@@H](O)[C@H](O)[C@H]4O)C(C)(C)C3CC[C@]12C (stereo partly drawn)	OXTR agonist 70.1, V1R ag counter 38.1 (no result: TRPN1 ag, TRPML3 ag)
Cc1ccc2nc(/C(C#N)=C\c3ccc(N4CCOCC4)o3)[nH]c2c1	OXTR agonist 43, V1R ag counter 30
COc1ccc(S(=O)(=O)N2CCCC2)cc1Br	none (no result: TRPN1 ag, TRPML3 ag)
O=C(Nc1ccccc1Cc1ccccc1)c1ccccc1NS(=O)(=O)c1ccc(Cl)s1	TRPN1 ag 19
CSCCC(NC(=O)c1ccc([N+](=O)[O-])cc1Cl)C(=O)OC(C)C(=O)NCc1ccco1 (stereo not drawn)	none (no result: TRPN1 ag, TRPML3 ag)
C/C(=C1/C(=O)N(c2ccc([N+](=O)[O-])cc2)N=C1c1ccccc1)N(C)C	OXTR agonist 54, V1R ag counter 62, TRPN1 ag 31
O=C(Nc1ccccc1C(=O)Nc1nnc(C(F)(F)F)s1)c1ccccc1Cl	TRPN1 ag 23.0, TRPML3 ag 13.2
CCN1C(=O)c2cccc3c(N)ccc(c23)C1=O	OXTR agonist 77, V1R ag counter 104 (no result: TRPN1 ag, TRPML3 ag)
CC(=O)Nc1cccc(C(=O)/C=C/c2ccc(/C=C/C(=O)c3cccc(NC(C)=O)c3)cc2)c1	none
CN(C)CCCN1C(=O)c2cccc3c(Br)ccc(c23)C1=O	none
CCOc1ccc(S(=O)(=O)Nc2nc3ccccc3nc2-n2ccc(=NC(=O)c3ccccc3C)cc2)cc1	TRPN1 ag 37, TRPML3 ag 14
O=C(c1ccc([N+](=O)[O-])cc1)N(Cc1ccc(Cl)cc1)N1C(=O)CCCC1=O	TRPN1 ag 27, TRPML3 ag 87
CC(C)(C)C(=O)/C=c1\s/c(=C\c2ccc(-c3ccc([N+](=O)[O-])cc3)o2)c(=O)n1CC(=O)NC(N)=O	OXTR agonist 36.2, V1R ag counter 46.8, TRPN1 ag 30.8, TRPML3 ag 16.1
Cc1ccc(/C=N/NC(=O)c2nnn(-c3nonc3N)c2-c2cccs2)cc1	OXTR agonist 56.4, V1R ag counter 42.4 (no result: TRPN1 ag, TRPML3 ag)
O=C(OCCN1C(=O)c2cccc3c(N4CCOCC4)ccc(c23)C1=O)c1cc(Cl)cc(Cl)c1	none (no result: OXTR potentiate, OXTR agonist, V1R ag counter)
CCOC(=O)Cc1csc(NS(=O)(=O)c2ccc([N+](=O)[O-])cc2)n1	none (no result: TRPN1 ag, TRPML3 ag)
CCOc1ccccc1N1CCN(S(=O)(=O)c2ccc(F)c(F)c2)CC1	none
O=C(CCN=C1NS(=O)(=O)c2ccccc21)OCc1nnc(-c2ccc([N+](=O)[O-])cc2)o1	none (no result: TRPN1 ag, TRPML3 ag)
CCC(C)N(C(=O)Cn1cnc2c1c(=O)n(C)c(=O)n2C)C1CCS(=O)(=O)C1 (stereo not drawn)	none (no result: TRPN1 ag, TRPML3 ag)
CCOc1ccccc1N(CC(=O)N1CCOCC1)S(=O)(=O)c1ccccc1	TRPML3 ag 182.0
Cn1cccc1/C=C1\CCC/C(=C\c2cccn2C)C1=O	OXTR agonist 75, V1R ag counter 44
COc1ccc(C2CC(c3cccs3)=NN2c2ccc(C=O)cc2)cc1 (stereo not drawn)	OXTR agonist 24, V1R ag counter 28, TRPN1 ag 29, TRPML3 ag 17
O=C1Nc2ccc([N+](=O)[O-])cc2C1(O)N1CCCCCC1 (stereo not drawn)	none
CC(=O)NC(CC(=O)NNC(=O)c1cc2ccccc2cc1O)c1ccccc1 (stereo not drawn)	none (no result: TRPN1 ag, TRPML3 ag)
COc1cc(CCN2C(=O)N[C@@H](CCc3ccccc3)C(C(C)=O)=C2C)cc(OC)c1OC	none
Cc1cc(C)n(-c2nc(Nc3ccccc3)nc(-n3nc(C)cc3C)n2)n1	none
CC(OC(=O)c1ccc(-c2ccc(O)cc2)cc1)C(=O)NC1CCCCC1C (stereo not drawn)	none (no result: TRPN1 ag, TRPML3 ag)
O=C(NCc1ccco1)c1ccccc1NS(=O)(=O)c1ccc(Cl)s1	none
CCOc1cc(CNCCc2ccc(S(N)(=O)=O)cc2)ccc1OCc1ccc(Cl)cc1	OXTR agonist 37, V1R ag counter 27
CCCCCCCCCC[N+](C)(C)CC/C=C1/c2ccccc2Sc2ccc(Cl)cc21	OXTR agonist 31.3, V1R ag counter 36.9 (no result: TRPN1 ag, TRPML3 ag)
CC1(c2ccc(OC(F)F)cc2)NC(=O)N(CC(=O)Nc2ccc3c(c2)OCO3)C1=O (stereo not drawn)	OXTR agonist 39, V1R ag counter 45, TRPN1 ag 30, TRPML3 ag 26
CC1(C)Cc2c(cnn2-c2ccccc2)-c2c1c1ccccc1n2CC(O)CBr (stereo not drawn)	none

Screening data as filed in PubChem BioAssay.
